Laboratory results as given in ChEMBL document CHEMBL1122721, “Synthesis and antiarrhythmic activity of new 1-[1-[2-[3-(alkylamino)-2-hydroxypropoxy]phenyl]vinyl]-1 H-imidazoles and related compounds” (J Med Chem, 1984).

Tests used:
[1] = organism: Cavia porcellus; assay: Maximal follow rate showing the contractile frequencies of atria to electrical stimulation 10 min after incubation with right atria of guinea pig.; type: functional
Method in brief: (§1)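 Isolated right atria driven by electrical stimulation (Dawes' method). Maximal follow rate, the highest contractile frequency the atria follow, measured as an index of refractory period 10 min after incubation with compound.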

[2] = biological target: Adrenergic receptor beta (Cavia porcellus); assay: Beta adrenergic receptor blocking activity measured by the inotropic effect was determined 1 hr after pretreament of the right atria in guinea pig
[3] = biological target: Adrenergic receptor beta (Cavia porcellus); assay: Beta adrenergic receptor blocking activity measured by the chronotropic effect was determined 1 hr after pretreatment of the right atria in guinea pig
[4] = Lethal dose in mice (LD50) (following i.v. dosing); details: mouse, in vivo, iv
[5] = tested on: Mus musculus; assay: Compound was evaluated for ventricular extrasystole activity, 3 min before aconitine infusion, at a dose of 3 mg/kg, intravenously administered in mice; S=significant antiarrhythmic effect; type: functional, organism-based; parameters: dose 3 mg/kg; details: Heart
Method in brief: (§2)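 Aconitine arrhythmia model in pentobarbital-anesthetized male mice (20-35 g). Test compound was given iv 3 min or po 30 min before continuous tail-vein infusion of aconitine (0.685 µg/min). Lead II ECG recorded; onset times of ventricular extrasystole (VES) and ventricular tachycardia (VT) were measured.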

[6] = tested on: Mus musculus; assay: Compound was evaluated for ventricular tachycardia activity in intravenously administered mice, 3 min before aconitine infusion, at a dose of 3 mg/kg; S=significant antiarrhythmic effect; type: functional, organism-based; parameters: dose 3 mg/kg; details: Heart; method in brief: as §2
[7] = tested on: Mus musculus; assay: Compound was evaluated for ventricular tachycardia activity in perorally administered mice, 30 min before aconitine infusion, at a dose of 10 mg/kg; S=significant antiarrhythmic effect; type: functional, organism-based; parameters: dose 10 mg/kg; details: Heart; method in brief: as §2
[8] = tested on: Mus musculus; assay: Compound was evaluated for ventricular extrasystole, 30 min before aconitine infusion, at a dose of 10 mg/kg, perorally administered in mice; S=significant antiarrhythmic effect; type: functional, organism-based; parameters: dose 10 mg/kg; details: Heart; method in brief: as §2
[9] = tested on: Mus musculus; assay: Compound was evaluated for ventricular extrasystole activity, 3 min before aconitine infusion, at a dose of 10 mg/kg, intravenously administered in mice; S=significant antiarrhythmic effect; type: functional, organism-based; parameters: dose 10 mg/kg; details: Heart; method in brief: as §2
[10] = organism: Cavia porcellus; assay: Effect on maximal follow rate showing the contractile frequencies of atria to electrical stimulation 10 min after incubating compound with right atria of guinea pig; type: functional; method in brief: as §1
[11] = tested on: Mus musculus; assay: Compound was evaluated for ventricular tachycardia activity in intravenously administered mice, 3 min before aconitine infusion, at a dose of 10 mg/kg; S=significant antiarrhythmic effect; type: functional, organism-based; parameters: dose 10 mg/kg; details: Heart; method in brief: as §2
[12] = tested on: Mus musculus; assay: Compound was evaluated for ventricular extrasystole, 30 min before aconitine infusion, at a dose of 30 mg/kg, perorally administered in mice; S=significant antiarrhythmic effect; type: functional, organism-based; parameters: dose 30 mg/kg; details: Heart; method in brief: as §2
[13] = tested on: Mus musculus; assay: Compound was evaluated for ventricular tachycardia activity in perorally administered mice, 30 min before aconitine infusion, at a dose of 30 mg/kg; S=significant antiarrhythmic effect; type: functional, organism-based; parameters: dose 30 mg/kg; details: Heart; method in brief: as §2

pA2 [2] | pA2 [3] | SMILES | Decrease [1] [%] | further results
6.99 | 6.64 | C=C(c1cccc(OC)c1OCC(O)CNC(C)C)n1ccnc1 (centres undefined) | 29 | 
6.24 | 6.24 | C=C(c1ccccc1OCC(O)CNC(C)C)n1ccnc1C (centres undefined) | 15 | 
6.15 | 6.13 | C=C(c1ccccc1OCC(O)CN1CCCC1)n1ccnc1 (centres undefined) | 16.7 | 
5.04 | 5.49 | C=C(c1cc(Cl)cc(C)c1OCC(O)CNC(C)(C)C)n1ccnc1 (centres undefined) | 27.3 | 
6.47 | 6.36 | C=C(c1c(C)ccc(C)c1OCC(O)CNC(C)(C)C)n1ccnc1 (centres undefined) | 17.1 | 
6.74 | 6.76 | C=C(c1cc(Cl)ccc1OCC(O)CNC(C)C)n1cccn1 (centres undefined) | 14.3 | 
5.63 | 5.66 | C=C(c1cccc(Cl)c1OCC(O)CNC(C)C)n1ccnc1 (centres undefined) | 28.2 | 
7.3 | 7.19 | C/C=C(\c1ccccc1OCC(O)CNC(C)(C)C)n1ccnc1 (centres undefined) | 14.5 | 
6.64 | 6.5 | C=C(c1cc(Cl)cc(Cl)c1OCC(O)CNC(C)C)n1ccnc1 (centres undefined) | 27.5 | 
6.41 | 6.3 | C=C(c1cc(Cl)ccc1OCC(O)CNC(C)C)n1ccnc1 (centres undefined) | 27.1 | 
5.05 | 5.08 | C=C(c1c(Cl)ccc(Cl)c1OC[C@@H](O)CNC(C)C)n1ccnc1.Cl |  | Activity [7]: Anti-arrhythmic; Activity [8]: Anti-arrhythmic; Activity [9]: Anti-arrhythmic; Activity [6]: Anti-arrhythmic; Decrease [10]: 40.3%
5.95 | 5.86 | C=C(c1ccc(Cl)cc1OCC(O)CNC(C)C)n1ccnc1 (centres undefined) | 26.3 | 
7.16 | 7.19 | C=C(c1ccccc1OCC(O)CNC(C)C)n1cnc(C)c1 (centres undefined) |  | Activity [6]: Anti-arrhythmic
6.83 | 6.9 | CC(C)NCC(O)COc1ccccc1C(C)n1ccnc1 (centres undefined) | 15.6 | 
8.01 | 8.1 | C=C(c1ccccc1OCC(O)CNC(C)(C)C)n1cccn1 (centres undefined) |  | Activity [11]: Anti-arrhythmic
6.97 | 6.97 | C=C(c1ccccc1OCC(O)CNC(C)(C)C)n1ccnc1C (centres undefined) | 27.1 | 
6.41 | 6.26 | C=C(c1cccc(OC)c1OCC(O)CNC(C)C)n1cnc2ccccc21 (centres undefined) | 22.3 | 
6.17 | 5.8 | C=C(c1ccccc1OCC(O)CNC(C)C)n1c(C)cnc1CC (centres undefined) | 9.1 | 

pA2 [2] | pA2 [3] | SMILES | Decrease [1] [%] | further results
6.46 | 6.67 | C=C(c1ccccc1OCC(O)CNC(C)C)n1cnc2ccccc21 (centres undefined) | 16.8 | 
6.19 | 6.2 | C=C(c1ccccc1OCC(O)CNC(C)C)n1ccc(=O)cc1 (centres undefined) | 13 | 
6.31 | 5.55 | C=C(c1cc(C)cc(C)c1OCC(O)CNC(C)C)n1ccnc1 (centres undefined) | 25.9 | 
5.19 | 4.46 | C=C(c1c(Cl)ccc(Cl)c1OC[C@H](O)CNC(C)C)n1ccnc1.Cl |  | Activity [7]: Anti-arrhythmic; Activity [5]: Anti-arrhythmic; Activity [6]: Anti-arrhythmic; Decrease [10]: 39.5%
6.66 | 6.69 | CC(C)NCC(O)COc1ccccc1Cn1ccnc1 (centres undefined) | 14.2 | 
6.76 | 6.52 | C/C=C(\c1ccccc1OCC(O)CNC(C)C)n1ccnc1 (centres undefined) | 18.6 | 
6.37 | 6.15 | C=C(c1ccccc1OCC(O)CNC(C)C)n1cnc(C(=O)OCC)c1C (centres undefined) |  | 
6.21 | 6.19 | C=C(c1ccc(Cl)cc1OCC(O)CNC)n1ccnc1 (centres undefined) | 17.8 | 
8.01 | 7.69 | C=C(c1ccccc1OCC(O)CNC(C)(C)C)n1ccnc1 (centres undefined) | 14.1 | 
5.41 | 5.27 | C=C(c1c(Cl)ccc(Cl)c1OCC(O)CNC(C)(C)C)n1ccnc1 (centres undefined) | 26.3 | 
7.08 | 7.29 | C=C(c1ccccc1OCC(O)CNC(C)(C)C)n1cnc2ccccc21 (centres undefined) |  | Activity [5]: Anti-arrhythmic; Activity [6]: Anti-arrhythmic
5.19 | 4.9 | CC(C)=C(c1cc(Cl)ccc1OCC(O)CNC(C)C)n1ccnc1 (centres undefined) | 21.6 | 
6.89 | 6.89 | C=C(c1ccccc1OCC(O)CNC(C)C)n1ccnc1 (centres undefined) | 27.1 | 
7.75 | 7.44 | C=C(c1ccccc1OCC(O)CNC(C)C)n1cccn1 (centres undefined) | 21.6 | 
6.27 | 6.44 | C=C(c1c(Cl)cc(Cl)cc1OCC(O)CNC(C)C)n1ccnc1 (centres undefined) | 19.6 | 
6.23 | 6.64 | C=C(c1cc(Cl)c(Cl)cc1OCC(O)CNC(C)C)n1ccnc1 (centres undefined) | 23.8 | 
7.54 | 7.42 | CC(C)NCC(O)COc1ccccc1Cn1cccn1 (centres undefined) | 28.7 | 
6.51 | 6.3 | C=C(c1cc(Cl)cc(Cl)c1OCC(O)CNC(C)(C)C)n1ccnc1 (centres undefined) | 27.1 | 

SMILES | pA2 [2] | pA2 [3] | Decrease [1] [%] | further results
C=C(c1c(C)ccc(C)c1OCC(O)CNC(C)C)n1ccnc1 (centres undefined) | 6.43 | 6.23 | 35.7 | LD50 [4]: 30.7 mg/kg; Activity [5]: Anti-arrhythmic; Activity [6]: Anti-arrhythmic
C=C(c1c(C)c(C)cc(Cl)c1OCC(O)CNC(C)(C)C)n1ccnc1 (centres undefined) | 6.21 | 6.18 | 31.9 | LD50 [4]: 18.8 mg/kg; Activity [5]: Anti-arrhythmic; Activity [6]: Anti-arrhythmic
C=C(c1cccc(C)c1OCC(O)CNC(C)(C)C)n1ccnc1 (centres undefined) | 5.62 | 5.81 | 46.6 | LD50 [4]: 23.1 mg/kg; Activity [5]: Anti-arrhythmic; Activity [12]: Anti-arrhythmic; Activity [6]: Anti-arrhythmic; Activity [13]: Anti-arrhythmic
C=C(c1cccc(OC)c1OCC(O)CNC(C)(C)C)n1cnc2ccccc21 (centres undefined) | 7.03 | 7.03 | 39.2 | LD50 [4]: 19.8 mg/kg; Activity [5]: Anti-arrhythmic; Activity [6]: Anti-arrhythmic
C=C(c1ccccc1OCC(O)CN(C)C)n1ccnc1 (centres undefined) | 6.12 | 5.41 | 30.7 | Activity [11]: Anti-arrhythmic; LD50 [4]: 45.4 mg/kg; Activity [9]: Anti-arrhythmic
C=C(c1cc(C)cc(C)c1OCC(O)CNC(C)(C)C)n1ccnc1 (centres undefined) | 6.58 | 5.55 | 31.8 | LD50 [4]: 15.9 mg/kg; Activity [5]: Anti-arrhythmic; Activity [6]: Anti-arrhythmic
C=C(c1cc(Cl)cc(C)c1OCC(O)CNC(C)C)n1ccnc1 (centres undefined) | 5.93 | 5.22 | 37.9 | LD50 [4]: 48.8 mg/kg; Activity [5]: Anti-arrhythmic; Activity [6]: Anti-arrhythmic
